Experimental data reported in ChEMBL document CHEMBL4371014, “Novel Allosteric Ligands of γ-Aminobutyric Acid Transporter 1 (GAT1) by MS Based Screening of Pseudostatic Hydrazone Libraries” (J Med Chem, 2018).

Target: Sodium- and chloride-dependent GABA transporter 1 (Mus musculus) (UniProt P31648)
Experiment: Inhibition of NO711 binding to mouse GAT1 expressed in HEK293 cell membranes assessed as residual binding at 1 uM preincubated for 4 hrs followed by NO711 addition and measured after 40 mins by LC-ESI-MS/MS analysis relative to control
Procedure, shortened: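 Single hydrazones formed in situ in the presence of mouse GAT1 from one aldehyde (1.0 µM) and hydrazine (200 µM). Formation ran 4 h, then NO711 MS marker was added for 40 min. Specifically bound NO711 was freed from the target and quantified by LC-ESI-MS/MS. Results are % remaining specific binding, means±SD of four replicates.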

Row | Structure (SMILES) | Activity [%]
1 | COc1cc(C=O)cc(OC)c1O | 99
2 | COc1cc(F)ccc1-c1ccccc1C=O | 101
3 | COc1ccc(C=O)cc1 | 98
4 | COc1ccc(F)cc1-c1ccccc1C=O | 108
5 | COc1cccc(F)c1-c1ccccc1C=O | 112
6 | COc1ccccc1C=O | 108
7 | Cc1ccc(-c2cccc(C=O)c2)cc1 | 104
8 | Cc1ccc(-c2ccsc2C=O)c(C)c1 | 124
9 | Cc1ccc(-c2ccsc2C=O)cc1 | 109
10 | Cc1cccc2cc(C=O)c(Cl)nc12 | 103
11 | Cc1ccccc1-c1ccsc1C=O | 93
12 | Cc1ccsc1-c1ccccc1C=O | 105
13 | Cc1ccsc1-c1sc(C=O)cc1C | 106
14 | Cn1c(C=O)ccc1-c1ccc(Cl)cc1 | 101
15 | Cn1cnnc1Sc1ccc(C=O)o1 | 86
16 | Nc1ncc(-c2ccccc2C=O)cn1 | 121
17 | O=Cc1cc(Br)co1 | 126
18 | O=Cc1ccc(-c2cc(C(F)(F)F)cc(C(F)(F)F)c2)o1 | 103
19 | O=Cc1ccc(-c2cc(C(F)(F)F)ccc2Cl)o1 | 88
20 | O=Cc1ccc(-c2ccc(Br)cc2)o1 | 97
21 | O=Cc1ccc(-c2ccc(C(F)(F)F)cc2Cl)o1 | 98
22 | O=Cc1ccc(-c2ccc(Cl)cc2)o1 | 75
23 | O=Cc1ccc(-c2ccc(Cl)cc2)s1 | 107
24 | O=Cc1ccc(-c2ccc(Cl)cc2Cl)o1 | 97
25 | O=Cc1ccc(-c2ccc(Cl)cc2F)o1 | 97
26 | O=Cc1ccc(-c2ccc(Cl)cc2[N+](=O)[O-])o1 | 72

Row | Structure (SMILES) | Activity [%]
27 | O=Cc1ccc(-c2ccc(F)c(C(F)(F)F)c2)o1 | 99
28 | O=Cc1ccc(-c2cccc(C(F)(F)F)c2)o1 | 70
29 | O=Cc1ccc(-c2cccc(Cl)c2)o1 | 103
30 | O=Cc1ccc(-c2cccc3ccccc23)o1 | 92
31 | O=Cc1ccc(-c2ccccc2)[nH]1 | 98
32 | O=Cc1ccc(-c2ccccc2)o1 | 82
33 | O=Cc1ccc(-c2ccccc2)s1 | 112
34 | O=Cc1ccc(-c2ccccc2Br)o1 | 129
35 | O=Cc1ccc(-c2ccccc2C(F)(F)F)o1 | 90
36 | O=Cc1ccc(-c2ccccc2Cl)o1 | 99
37 | O=Cc1ccc(-c2ccccc2OC(F)(F)F)o1 | 88
38 | O=Cc1ccc(-c2ccn[nH]2)o1 | 93
39 | O=Cc1ccc(Br)o1 | 127
40 | O=Cc1ccc(C#Cc2ccccc2)s1 | 90
41 | O=Cc1ccc(I)o1 | 115
42 | O=Cc1ccc([N+](=O)[O-])cc1 | 113
43 | O=Cc1ccc2ccccc2n1 | 114
44 | O=Cc1ccc[nH]1 | 107
45 | O=Cc1cccc(-c2ccc(Cl)cc2)c1 | 108
46 | O=Cc1cccc(-c2ccc(F)cc2)c1 | 122
47 | O=Cc1cccc(-c2ccccc2)c1 | 111
48 | O=Cc1cccc(Oc2ccccc2)c1 | 109
49 | O=Cc1ccccc1-c1cc(F)cc(F)c1 | 112
50 | O=Cc1ccccc1-c1cc(F)ccc1F | 98
51 | O=Cc1ccccc1-c1ccc(F)cc1F | 97
52 | O=Cc1ccccc1-c1cccc(F)c1F | 107

Row | Structure (SMILES) | Activity [%]
53 | O=Cc1ccccc1-c1cccnc1 | 119
54 | O=Cc1ccccc1-c1cccs1 | 107
55 | O=Cc1ccccc1-c1ccsc1 | 106
56 | O=Cc1ccccc1-n1cccc1 | 92
57 | O=Cc1cccn1-c1ccc(C(F)(F)F)cc1 | 87
58 | O=Cc1ccco1 | 107
59 | O=Cc1cccs1 | 118
60 | O=Cc1ccnc2ccccc12 | 100
61 | O=Cc1cnc(-c2ccc3ccccc3c2)nc1 | 110
62 | O=Cc1cnc(-c2cccc3ccccc23)nc1 | 124
63 | O=Cc1cnc(-c2ccccc2)nc1 | 113
64 | O=Cc1cnc(-c2ccccc2F)nc1 | 116
65 | O=Cc1cnc(-c2ccccn2)nc1 | 106
66 | O=Cc1cnc(-c2ccco2)nc1 | 118
67 | O=Cc1cnc(-c2cccs2)nc1 | 103
68 | O=Cc1cnc(N2CCCCC2)nc1 | 108
69 | O=Cc1cnc(NCc2ccccc2)nc1 | 118
70 | O=Cc1cnc(SCc2ccccc2)nc1 | 116
71 | O=Cc1cncnc1 | 118
72 | O=Cc1csc2ccccc12 | 77
73 | O=Cc1sccc1-c1ccc(C(F)(F)F)cc1C(F)(F)F | 129
74 | O=Cc1sccc1-c1ccc(Cl)cc1 | 113
75 | O=Cc1sccc1-c1ccc(Cl)cc1Cl | 116
76 | O=Cc1sccc1-c1ccc(F)cc1F | 118
77 | O=Cc1sccc1-c1ccccc1 | 113
78 | O=Cc1sccc1-c1ccccc1Cl | 121

Row | Structure (SMILES) | Activity [%]
79 | O=Cc1sccc1-c1ccccc1F | 121
80 | O=Cc1sccc1-n1cccc1 | 82
81 | COc1cc(F)ccc1-c1ccccc1/C=N/NC[C@@H]1CNC[C@H](C(=O)O)C1 (racemic) | 80
82 | COc1ccc(/C=N/NC[C@@H]2CNC[C@H](C(=O)O)C2)cc1 (racemic) | 85
83 | COc1ccc(F)cc1-c1ccccc1/C=N/NC[C@@H]1CNC[C@H](C(=O)O)C1 (racemic) | 72
84 | COc1ccccc1/C=N/NC[C@@H]1CNC[C@H](C(=O)O)C1 (racemic) | 85
85 | Cc1ccsc1-c1sc(/C=N/NC[C@@H]2CNC[C@H](C(=O)O)C2)cc1C (racemic) | 74
86 | O=C(O)[C@H]1CNC[C@@H](CN/N=C/c2ccc(-c3ccccc3OC(F)(F)F)o2)C1 (racemic) | 66
87 | O=C(O)[C@H]1CNC[C@@H](CN/N=C/c2ccc(C#Cc3ccccc3)s2)C1 (racemic) | 51
88 | O=C(O)[C@H]1CNC[C@@H](CN/N=C/c2ccc([N+](=O)[O-])cc2)C1 (racemic) | 83
89 | O=C(O)[C@H]1CNC[C@@H](CN/N=C/c2ccc3ccccc3n2)C1 (racemic) | 81
90 | O=C(O)[C@H]1CNC[C@@H](CN/N=C/c2cccc(Oc3ccccc3)c2)C1 (racemic) | 46
91 | O=C(O)[C@H]1CNC[C@@H](CN/N=C/c2ccccc2-c2cc(F)cc(F)c2)C1 (racemic) | 90
92 | O=C(O)[C@H]1CNC[C@@H](CN/N=C/c2ccccc2-c2cc(F)ccc2F)C1 (racemic) | 73
93 | O=C(O)[C@H]1CNC[C@@H](CN/N=C/c2ccccc2-c2ccc(F)cc2F)C1 (racemic) | 66
94 | O=C(O)[C@H]1CNC[C@@H](CN/N=C/c2ccccc2-c2cccc(F)c2F)C1 (racemic) | 58
95 | O=C(O)[C@H]1CNC[C@@H](CN/N=C/c2ccccc2-c2cccnc2)C1 (racemic) | 93
96 | O=C(O)[C@H]1CNC[C@@H](CN/N=C/c2ccccc2-c2cccs2)C1 (racemic) | 87
97 | O=C(O)[C@H]1CNC[C@@H](CN/N=C/c2ccccc2-n2cccc2)C1 (racemic) | 91
98 | O=C(O)[C@H]1CNC[C@@H](CN/N=C/c2cccn2-c2ccc(C(F)(F)F)cc2)C1 (racemic) | 75
99 | O=C(O)[C@H]1CNC[C@@H](CN/N=C/c2ccnc3ccccc23)C1 (racemic) | 74
100 | O=C(O)[C@H]1CNC[C@@H](CN/N=C/c2csc3ccccc23)C1 (racemic) | 82
101 | O=C(O)[C@H]1CNC[C@@H](CN/N=C/c2sccc2-n2cccc2)C1 (racemic) | 86
